From the M2OR odorant receptor database

Legend:
Conditions in all cases: stereoisomer not certain
OR6C65 (Homo sapiens) = molecular target: T1, OR6C65 (Homo sapiens) (UniProt A6NJZ3)
T1 sequence (whole entry): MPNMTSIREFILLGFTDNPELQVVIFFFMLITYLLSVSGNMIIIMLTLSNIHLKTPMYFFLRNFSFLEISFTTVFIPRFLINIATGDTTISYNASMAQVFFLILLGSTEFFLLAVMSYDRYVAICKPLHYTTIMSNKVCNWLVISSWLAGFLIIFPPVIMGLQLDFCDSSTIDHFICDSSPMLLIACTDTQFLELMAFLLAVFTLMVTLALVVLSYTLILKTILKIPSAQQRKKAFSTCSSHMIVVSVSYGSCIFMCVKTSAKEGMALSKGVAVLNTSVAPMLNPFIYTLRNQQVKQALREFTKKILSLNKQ
In short: (§1)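 Each receptor–molecule pair is labelled responsive or non-responsive (inactive) according to whether the original authors judged the measured signal statistically different from baseline. The data were taken from the main text and supplementary material of published papers and checked for typos and inconsistencies. Assay methods differed by source, with transient luciferase assays in mammalian cell lines being common.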

OR6C68 (Homo sapiens) = molecular target: T2, OR6C68 (Homo sapiens) (UniProt A6NDL8)
T2 sequence (whole entry): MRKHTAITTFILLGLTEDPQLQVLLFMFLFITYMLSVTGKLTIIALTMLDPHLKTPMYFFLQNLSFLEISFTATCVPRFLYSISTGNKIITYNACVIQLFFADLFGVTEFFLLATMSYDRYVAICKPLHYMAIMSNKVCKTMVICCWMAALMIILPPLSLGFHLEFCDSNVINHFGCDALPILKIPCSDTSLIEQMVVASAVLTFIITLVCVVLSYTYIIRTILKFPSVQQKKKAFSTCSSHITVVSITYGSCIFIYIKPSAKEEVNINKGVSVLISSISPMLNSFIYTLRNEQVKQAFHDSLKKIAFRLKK
In short: as §1

OR6C70 (Homo sapiens) = molecular target: T3, OR6C70 (Homo sapiens) (UniProt A6NIJ9)
T3 sequence (whole entry): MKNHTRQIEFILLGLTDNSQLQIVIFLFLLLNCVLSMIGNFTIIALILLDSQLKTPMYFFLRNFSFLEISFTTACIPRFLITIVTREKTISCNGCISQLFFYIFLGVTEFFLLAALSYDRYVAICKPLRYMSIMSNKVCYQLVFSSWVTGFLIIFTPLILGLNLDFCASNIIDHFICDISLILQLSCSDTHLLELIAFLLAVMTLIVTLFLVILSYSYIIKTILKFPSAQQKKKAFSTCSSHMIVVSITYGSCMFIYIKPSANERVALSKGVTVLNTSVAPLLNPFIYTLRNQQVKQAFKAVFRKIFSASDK
In short: as §1

OR6C74 (Homo sapiens) = molecular target: T4, OR6C74 (Homo sapiens) (UniProt A6NCV1)
T4 sequence (whole entry): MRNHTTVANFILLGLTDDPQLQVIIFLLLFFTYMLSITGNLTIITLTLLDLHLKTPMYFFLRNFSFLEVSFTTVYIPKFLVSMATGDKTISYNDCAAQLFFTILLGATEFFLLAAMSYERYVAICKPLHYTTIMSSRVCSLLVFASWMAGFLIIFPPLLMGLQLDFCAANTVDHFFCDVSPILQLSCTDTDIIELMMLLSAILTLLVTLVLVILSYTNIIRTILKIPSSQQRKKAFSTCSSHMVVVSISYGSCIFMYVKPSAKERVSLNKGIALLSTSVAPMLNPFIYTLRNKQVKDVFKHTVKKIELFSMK
In short: as §1

OR6C75 (Homo sapiens) = molecular target: T5, OR6C75 (Homo sapiens) (UniProt A6NL08)
T5 sequence (whole entry): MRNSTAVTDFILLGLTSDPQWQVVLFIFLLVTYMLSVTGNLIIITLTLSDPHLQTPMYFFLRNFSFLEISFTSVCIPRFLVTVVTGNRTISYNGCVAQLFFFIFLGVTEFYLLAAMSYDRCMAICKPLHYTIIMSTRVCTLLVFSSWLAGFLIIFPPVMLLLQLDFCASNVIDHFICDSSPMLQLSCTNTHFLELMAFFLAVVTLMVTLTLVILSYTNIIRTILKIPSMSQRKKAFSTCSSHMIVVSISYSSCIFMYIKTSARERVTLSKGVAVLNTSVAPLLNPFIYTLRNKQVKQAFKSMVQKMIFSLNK
In short: as §1

OR6C76 (Homo sapiens) = molecular target: T6, OR6C76 (Homo sapiens) (UniProt A6NM76)
T6 sequence (whole entry): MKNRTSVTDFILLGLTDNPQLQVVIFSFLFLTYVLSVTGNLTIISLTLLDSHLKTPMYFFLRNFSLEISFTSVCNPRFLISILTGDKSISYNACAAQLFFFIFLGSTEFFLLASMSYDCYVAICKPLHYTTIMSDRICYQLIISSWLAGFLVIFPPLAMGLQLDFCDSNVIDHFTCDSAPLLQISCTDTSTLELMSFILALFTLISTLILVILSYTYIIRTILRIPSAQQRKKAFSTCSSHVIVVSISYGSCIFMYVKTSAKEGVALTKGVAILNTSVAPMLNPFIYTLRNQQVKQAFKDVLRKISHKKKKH
In short: as §1

OR6F1 (Homo sapiens) = molecular target: T7, OR6F1 (Homo sapiens) (UniProt Q8NGZ6)
T7 sequence (whole entry): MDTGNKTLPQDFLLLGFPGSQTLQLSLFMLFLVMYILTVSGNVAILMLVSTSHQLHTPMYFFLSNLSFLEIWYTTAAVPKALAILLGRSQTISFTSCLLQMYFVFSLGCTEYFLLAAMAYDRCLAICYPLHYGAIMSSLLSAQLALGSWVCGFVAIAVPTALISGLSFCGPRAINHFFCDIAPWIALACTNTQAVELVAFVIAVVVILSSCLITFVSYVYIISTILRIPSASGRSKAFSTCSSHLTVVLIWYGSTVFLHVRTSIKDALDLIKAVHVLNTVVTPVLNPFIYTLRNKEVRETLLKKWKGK
In short: as §1

OR6J1 (Homo sapiens) = molecular target: T8, OR6J1 (Homo sapiens) (UniProt Q8NGC5)
T8 sequence (whole entry): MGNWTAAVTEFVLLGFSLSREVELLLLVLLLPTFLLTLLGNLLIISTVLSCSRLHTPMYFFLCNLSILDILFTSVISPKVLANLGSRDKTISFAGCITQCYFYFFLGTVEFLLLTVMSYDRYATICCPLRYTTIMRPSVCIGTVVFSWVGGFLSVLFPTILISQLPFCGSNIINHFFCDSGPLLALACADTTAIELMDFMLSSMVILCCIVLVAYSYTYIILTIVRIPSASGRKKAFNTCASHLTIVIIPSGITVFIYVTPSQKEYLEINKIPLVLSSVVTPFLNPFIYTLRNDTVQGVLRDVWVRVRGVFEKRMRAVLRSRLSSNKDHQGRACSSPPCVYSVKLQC
In short: as §1

OR6K2 (Homo sapiens) = molecular target: T9, OR6K2 (Homo sapiens) (UniProt Q8NGY2)
T9 sequence (whole entry): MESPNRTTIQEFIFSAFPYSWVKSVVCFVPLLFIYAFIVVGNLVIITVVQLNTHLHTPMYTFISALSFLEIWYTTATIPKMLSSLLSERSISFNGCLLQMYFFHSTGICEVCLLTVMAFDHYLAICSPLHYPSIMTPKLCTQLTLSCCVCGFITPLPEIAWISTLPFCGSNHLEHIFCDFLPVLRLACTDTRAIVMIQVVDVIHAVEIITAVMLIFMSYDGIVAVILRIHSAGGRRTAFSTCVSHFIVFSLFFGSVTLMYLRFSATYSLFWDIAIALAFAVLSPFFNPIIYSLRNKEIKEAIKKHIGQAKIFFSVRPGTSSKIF
In short: as §1

OR6K3 (Homo sapiens) = molecular target: T10, OR6K3 (Homo sapiens) (UniProt Q8NGY3)
T10 sequence (whole entry): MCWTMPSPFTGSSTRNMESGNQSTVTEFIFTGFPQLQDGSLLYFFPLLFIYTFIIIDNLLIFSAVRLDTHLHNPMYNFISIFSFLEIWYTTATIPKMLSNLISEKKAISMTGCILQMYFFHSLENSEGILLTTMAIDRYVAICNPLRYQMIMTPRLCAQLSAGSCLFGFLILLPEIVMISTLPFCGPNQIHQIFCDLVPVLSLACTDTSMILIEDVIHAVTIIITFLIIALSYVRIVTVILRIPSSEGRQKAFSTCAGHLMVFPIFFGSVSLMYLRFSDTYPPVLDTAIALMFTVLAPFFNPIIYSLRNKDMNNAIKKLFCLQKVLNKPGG
In short: as §1

OR6K6 (Homo sapiens) = molecular target: T11, OR6K6 (Homo sapiens) (UniProt Q8NGW6)
T11 sequence (whole entry): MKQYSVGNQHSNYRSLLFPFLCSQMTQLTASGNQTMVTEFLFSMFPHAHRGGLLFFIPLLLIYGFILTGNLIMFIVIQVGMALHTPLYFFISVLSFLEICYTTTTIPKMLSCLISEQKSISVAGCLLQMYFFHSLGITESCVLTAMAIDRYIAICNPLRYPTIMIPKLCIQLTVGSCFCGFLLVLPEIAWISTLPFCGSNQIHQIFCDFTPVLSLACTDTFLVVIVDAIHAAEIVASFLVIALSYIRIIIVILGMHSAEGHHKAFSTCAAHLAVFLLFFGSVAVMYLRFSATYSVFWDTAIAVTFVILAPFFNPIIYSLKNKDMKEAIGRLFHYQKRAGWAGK
In short: as §1

OR6M1 (Homo sapiens) = molecular target: T12, OR6M1 (Homo sapiens) (UniProt Q8NGM8)
T12 sequence (whole entry): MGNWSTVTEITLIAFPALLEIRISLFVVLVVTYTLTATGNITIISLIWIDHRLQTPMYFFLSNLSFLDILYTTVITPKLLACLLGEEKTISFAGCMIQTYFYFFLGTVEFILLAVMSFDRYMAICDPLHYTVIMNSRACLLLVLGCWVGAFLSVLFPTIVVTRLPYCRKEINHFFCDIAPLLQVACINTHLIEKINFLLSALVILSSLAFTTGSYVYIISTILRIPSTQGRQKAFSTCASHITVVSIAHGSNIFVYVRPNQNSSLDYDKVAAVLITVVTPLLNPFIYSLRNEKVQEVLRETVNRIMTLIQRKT
In short: as §1

OR6N1 (Homo sapiens) = molecular target: T13, OR6N1 (Homo sapiens) (UniProt Q8NGY5)
T13 sequence (whole entry): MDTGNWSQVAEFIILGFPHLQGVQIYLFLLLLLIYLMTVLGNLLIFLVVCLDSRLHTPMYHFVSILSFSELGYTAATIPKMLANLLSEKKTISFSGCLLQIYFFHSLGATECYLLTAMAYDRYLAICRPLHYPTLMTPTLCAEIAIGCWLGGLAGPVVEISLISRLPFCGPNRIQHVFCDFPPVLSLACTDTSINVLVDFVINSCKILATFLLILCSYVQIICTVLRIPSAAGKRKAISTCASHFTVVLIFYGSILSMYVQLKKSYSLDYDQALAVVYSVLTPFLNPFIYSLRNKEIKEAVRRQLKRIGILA
In short: as §1

OR6N2 (Homo sapiens) = molecular target: T14, OR6N2 (Homo sapiens) (UniProt Q8NGY6)
T14 sequence (whole entry): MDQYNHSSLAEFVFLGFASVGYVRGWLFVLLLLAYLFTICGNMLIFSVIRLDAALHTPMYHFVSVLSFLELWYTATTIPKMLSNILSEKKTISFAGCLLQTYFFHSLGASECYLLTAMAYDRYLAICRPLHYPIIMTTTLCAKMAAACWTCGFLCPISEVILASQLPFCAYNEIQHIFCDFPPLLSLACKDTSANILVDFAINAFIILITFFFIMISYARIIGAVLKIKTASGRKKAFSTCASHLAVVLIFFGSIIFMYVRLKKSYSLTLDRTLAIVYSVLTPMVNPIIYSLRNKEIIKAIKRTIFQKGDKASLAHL
In short: as §1

OR6P1 (Homo sapiens) = molecular target: T15, OR6P1 (Homo sapiens) (UniProt Q8NGX9)
T15 sequence (whole entry): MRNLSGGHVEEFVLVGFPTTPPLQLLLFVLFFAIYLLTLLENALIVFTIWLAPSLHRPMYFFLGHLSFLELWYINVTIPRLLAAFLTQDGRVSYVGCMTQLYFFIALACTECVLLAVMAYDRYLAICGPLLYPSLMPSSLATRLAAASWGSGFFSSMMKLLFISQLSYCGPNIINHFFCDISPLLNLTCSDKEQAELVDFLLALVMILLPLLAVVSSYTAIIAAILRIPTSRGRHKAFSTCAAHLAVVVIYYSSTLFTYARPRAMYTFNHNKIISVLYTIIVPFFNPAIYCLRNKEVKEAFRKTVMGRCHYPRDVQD
In short: as §1

OR6Q1 (Homo sapiens) = molecular target: T16, OR6Q1 (Homo sapiens) (UniProt Q8NGQ2)
T16 sequence (whole entry): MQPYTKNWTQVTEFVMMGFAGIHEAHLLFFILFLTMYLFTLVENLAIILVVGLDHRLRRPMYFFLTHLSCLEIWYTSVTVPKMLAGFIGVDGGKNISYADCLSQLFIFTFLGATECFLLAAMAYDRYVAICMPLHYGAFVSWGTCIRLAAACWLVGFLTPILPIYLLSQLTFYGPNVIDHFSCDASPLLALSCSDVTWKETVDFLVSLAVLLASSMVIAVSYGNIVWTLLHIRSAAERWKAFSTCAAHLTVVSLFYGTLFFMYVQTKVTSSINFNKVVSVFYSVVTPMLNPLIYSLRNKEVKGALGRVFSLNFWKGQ
In short: as §1

Measured: odorant receptor agonist call;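 also: active if original authors judged signal statistically different from baseline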

CCCCCC(S)C(C)CO (configuration not stated)
inactive: OR6C65 (Homo sapiens) | OR6C68 (Homo sapiens) | OR6C70 (Homo sapiens) | OR6C74 (Homo sapiens) | OR6C75 (Homo sapiens) | OR6C76 (Homo sapiens) | OR6F1 (Homo sapiens) | OR6J1 (Homo sapiens) | OR6K2 (Homo sapiens) | OR6K3 (Homo sapiens) | OR6K6 (Homo sapiens) | OR6M1 (Homo sapiens) | OR6N1 (Homo sapiens) | OR6N2 (Homo sapiens) | OR6P1 (Homo sapiens) | OR6Q1 (Homo sapiens)

CC(CO)CS (configuration not stated)
inactive: OR6C65 (Homo sapiens) | OR6C68 (Homo sapiens) | OR6C70 (Homo sapiens) | OR6C74 (Homo sapiens) | OR6C75 (Homo sapiens) | OR6C76 (Homo sapiens) | OR6F1 (Homo sapiens) | OR6J1 (Homo sapiens) | OR6K2 (Homo sapiens) | OR6K3 (Homo sapiens) | OR6K6 (Homo sapiens) | OR6M1 (Homo sapiens) | OR6N1 (Homo sapiens) | OR6N2 (Homo sapiens) | OR6P1 (Homo sapiens) | OR6Q1 (Homo sapiens)
